ChEMBL document CHEMBL1821587, “Synthesis, antibacterial activities and molecular docking studies of Schiff bases derived from N-(2/4-benzaldehyde-amino) phenyl-N'-phenyl-thiourea” (Bioorg Med Chem, 2011)
Values after ≈ are worked out from the molar mass of the structure shown.

How the values were obtained:
Pseudomonas aeruginosa = assay: Antibacterial activity against Pseudomonas aeruginosa ATCC 13525 after 24 hrs by MTT assay; assay type: functional; settings: ATCC 13525, 24 h
Outline: (§1)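 MICs by broth microdilution in Mueller-Hinton medium. Compounds were taken from a 100 μg/mL DMSO stock into sterile medium and serially diluted. Inoculum about 10⁵ cfu/mL, incubated 37 °C for 24 h, and MIC read visually. MTT (2 mg/mL in PBS pH 7.4) was then added for 4–5 h at room temperature, dye extracted with acidified isopropanol for 12 h, OD read at 550 nm.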

Bacillus subtilis = assay: Antibacterial activity against Bacillus subtilis ATCC 6633 after 24 hrs by MTT assay; assay type: functional; settings: ATCC 6633, 24 h; outline: as §1
Escherichia coli = assay: Antibacterial activity against Escherichia coli ATCC 35218 after 24 hrs by MTT assay; assay type: functional; settings: ATCC 35218, 24 h; outline: as §1
Staphylococcus aureus = assay: Antibacterial activity against Staphylococcus aureus ATCC 6538 after 24 hrs by MTT assay; assay type: functional; settings: ATCC 6538, 24 h; outline: as §1
[1] = Toxicity in RBC assessed as hemolysis; assay type: cell-based; settings: erythrocyte
[2] = Inhibition of Escherichia coli N-terminal His-tagged FabH expressed in Escherichia coli BL21(DE3) using [3H]-acetyl-CoA after 25 mins by liquid scintillation counting
Outline: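 His-tagged E. coli FabH was expressed with IPTG induction, purified on Ni-NTA and stored in Tris pH 7.6 with DTT and glycerol. Assay in 20 mM sodium phosphate pH 7.0 with 0.5 mM DTT, 0.25 mM MgCl₂, […] ACPS-converted holo-ACP and 1 nM FabH. Started with 25 μM acetyl-CoA plus [³H]acetyl-CoA, run 25 min, stopped with TCA; pellet counted by scintillation. Inhibitors added in DMSO (final ≤2%) for IC50.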

| Structure (SMILES) | MIC (Pseudomonas aeruginosa) [µg/mL] | MIC (Bacillus subtilis) [µg/mL] | MIC (Escherichia coli) [µg/mL] | MIC (Staphylococcus aureus) [µg/mL] | IC50 [2] [µM] | MHC [1] [µg/mL] |
| --- | --- | --- | --- | --- | --- | --- |
| O=[N+]([O-])c1ccccc1/C=N/c1ccc(NC(=S)Nc2ccccc2)cc1 | > 100 | 50 (≈ 133 µM) | > 100 | 25 (≈ 66.4 µM) |  |  |
| S=C(Nc1ccccc1)Nc1ccccc1/N=C/c1ccc(Br)cc1 | > 100 | 50 (≈ 122 µM) | > 100 | > 100 |  |  |
| CC1(C)S[C@@H]2[C@H](NC(=O)Cc3ccccc3)C(=O)N2[C@H]1C(=O)O [PENICILLIN G] | 6.25 (≈ 18.7 µM) | 1.56 (≈ 4.67 µM) | 3.13 (≈ 9.36 µM) | 6.25 (≈ 18.7 µM) |  |  |
| Oc1c(Br)cc(Br)cc1/C=N/c1ccc(NC(=S)Nc2ccccc2)cc1 | > 100 | > 100 | > 100 | > 100 |  |  |
| S=C(Nc1ccccc1)Nc1ccccc1/N=C/c1ccc(Cl)cc1 | > 100 | > 100 | > 100 | > 100 |  |  |
| COc1ccc(/C=N/c2ccccc2NC(=S)Nc2ccccc2)cc1 | > 100 | > 100 | > 100 | > 100 |  |  |
| S=C(Nc1ccccc1)Nc1ccc(/N=C/c2cccc(Br)c2)cc1 | > 100 | > 100 | > 100 | > 100 |  |  |
| Oc1c(Br)cc(Br)cc1/C=N/c1ccccc1NC(=S)Nc1ccccc1 | > 100 | > 100 | > 100 | > 100 |  |  |
| Oc1ccccc1/C=N/c1ccccc1NC(=S)Nc1ccccc1 | > 100 | > 100 | > 100 | > 100 |  |  |
| Fc1ccccc1/C=N/c1ccc(NC(=S)Nc2ccccc2)cc1 | > 100 | > 100 | > 100 | > 100 |  |  |
| Oc1ccc(Br)cc1/C=N/c1ccccc1NC(=S)Nc1ccccc1 | > 100 | > 100 | > 100 | > 100 |  |  |

Continued by falling MIC (Pseudomonas aeruginosa), values first:

| MIC (Pseudomonas aeruginosa) [µg/mL] | MIC (Bacillus subtilis) [µg/mL] | MIC (Escherichia coli) [µg/mL] | MIC (Staphylococcus aureus) [µg/mL] | IC50 [2] [µM] | Structure (SMILES) | MHC [1] [µg/mL] |
| --- | --- | --- | --- | --- | --- | --- |
| 50 (≈ 133 µM) | 50 (≈ 133 µM) | 25 (≈ 66.4 µM) | 50 (≈ 133 µM) |  | O=[N+]([O-])c1ccc(/C=N/c2ccc(NC(=S)Nc3ccccc3)cc2)cc1 |  |
| 50 (≈ 143 µM) | 50 (≈ 143 µM) | 50 (≈ 143 µM) | 25 (≈ 71.5 µM) |  | Fc1ccc(/C=N/c2ccc(NC(=S)Nc3ccccc3)cc2)cc1 |  |
| 25 (≈ 72.4 µM) | 25 (≈ 72.4 µM) | 12.5 (≈ 36.2 µM) | 25 (≈ 72.4 µM) | 25.9 | Cc1ccc(/C=N/c2ccc(NC(=S)Nc3ccccc3)cc2)cc1 | > 10000 |
| 25 (≈ 58.6 µM) | 50 (≈ 117 µM) | 25 (≈ 58.6 µM) | 50 (≈ 117 µM) | 39 | Oc1ccc(Br)cc1/C=N/c1ccc(NC(=S)Nc2ccccc2)cc1 | > 10000 |
| 25 (≈ 62.4 µM) | 12.5 (≈ 31.2 µM) | 12.5 (≈ 31.2 µM) | 12.5 (≈ 31.2 µM) | 30.4 | S=C(Nc1ccccc1)Nc1ccc(/N=C/c2ccc(Cl)cc2Cl)cc1 | > 10000 |
| 25 (≈ 60.9 µM) | 50 (≈ 122 µM) | 25 (≈ 60.9 µM) | 50 (≈ 122 µM) | 40.8 | S=C(Nc1ccccc1)Nc1ccc(/N=C/c2ccc(Br)cc2)cc1 | > 10000 |
| 25 (≈ 69.2 µM) | 25 (≈ 69.2 µM) | 50 (≈ 138 µM) | 50 (≈ 138 µM) | 48.1 | COc1cccc(/C=N/c2ccc(NC(=S)Nc3ccccc3)cc2)c1 | > 10000 |
| 6.25 (≈ 16.4 µM) | 12.5 (≈ 32.7 µM) | 6.25 (≈ 16.4 µM) | 12.5 (≈ 32.7 µM) | 12.8 | Oc1ccc(Cl)cc1/C=N/c1ccc(NC(=S)Nc2ccccc2)cc1 | > 10000 |
| 6.25 (≈ 18 µM) | 25 (≈ 72 µM) | 12.5 (≈ 36 µM) | 6.25 (≈ 18 µM) | 28.7 | Oc1ccccc1/C=N/c1ccc(NC(=S)Nc2ccccc2)cc1 | > 10000 |
| 3.13 (≈ 6.47 µM) | 0.39 (≈ 0.807 µM) | 1.56 (≈ 3.23 µM) | 3.13 (≈ 6.47 µM) |  | NC[C@H]1O[C@H](O[C@H]2[C@H](O)[C@@H](O[C@H]3O[C@H](CO)[C@@H](O)[C@H](N)[C@H]3O)[C@H](N)C[C@@H]2N)[C@H](N)[C@@H](O)[C@@H]1O [BEKANAMYCIN] |  |
| 3.13 (≈ 7.15 µM) | 6.25 (≈ 14.3 µM) | 1.56 (≈ 3.57 µM) | 3.13 (≈ 7.15 µM) | 4.3 | S=C(Nc1ccccc1)Nc1ccc(/N=C/c2ccc(OCc3ccccc3)cc2)cc1 | > 10000 |
| 3.13 (≈ 8.2 µM) | 12.5 (≈ 32.7 µM) | 3.13 (≈ 8.2 µM) | 6.25 (≈ 16.4 µM) | 9.5 | Oc1ccc(Cl)cc1/C=N/c1ccccc1NC(=S)Nc1ccccc1 | > 10000 |
| 3.13 (≈ 8.55 µM) | 12.5 (≈ 34.2 µM) | 6.25 (≈ 17.1 µM) | 6.25 (≈ 17.1 µM) | 15.6 | S=C(Nc1ccccc1)Nc1ccc(/N=C/c2ccc(Cl)cc2)cc1 | > 10000 |
